Source: PubChem
NadD inh – blocks S. aureus nicotinate mononucleotide adenylyltransferase. inhibition, % at 20 µM. actives 0.78% (n = 360,000). AID 602399. purified NadD enzyme, colorimetric absorbance read-out; in the data active = inhibition above about 26%
Pemphigus Ab inh – inhibitors of pemphigus antibody binding to human desmoglein-3. actives 0.48% (n = 310,000). binding (percent of control), % at 10 µM. P32926. DSG3-coupled beads, scFv-anti-DSG3-GFP binding, flow cytometry; hits give low values;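 active = binding more than 3 SD below its plate's average and above zero; inconclusive = below that plate limit but binding exactly zero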;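 also: hits lower antibody fragment binding to DSG3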
TbMetRS inhib – Trypanosoma brucei MetRS inhibition. actives 0.4% (n = 360,000). inhibition, % at 11.9 µM. AID 624268. purified T. brucei MetRS, ATP depletion, Kinase-Glo luminescence;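 active = inhibition above a per-plate cutoff of the control wells' mean inhibition plus 3 SD, cut at about 5.5% in these data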
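Dosing: 11.9 µM single point; system: parasite MetRS enzyme; technique: luminescence of leftover ATP; times: 15 min enzyme-compound preincubation, 2 h reaction, 10 min detection, 25 °C; replicates: each compound tested once; read-out basis: percent inhibition relative to median high and low control wells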
Rce1 inhib – blocks yeast Ras-converting enzyme | yeast membranes, quenched prenylated peptide cleavage fluorescence | calls only | actives 0.27% (n = 290,000) | AID 2563;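 active = fall in fluorescence gain of 50% or more versus controls, with final raw signal at or below 3038400; inconclusive = same 50% fall but final raw signal above 3038400; inactive = fall in fluorescence gain under 50%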
Target sequence (Q03530 whole entry, looked up): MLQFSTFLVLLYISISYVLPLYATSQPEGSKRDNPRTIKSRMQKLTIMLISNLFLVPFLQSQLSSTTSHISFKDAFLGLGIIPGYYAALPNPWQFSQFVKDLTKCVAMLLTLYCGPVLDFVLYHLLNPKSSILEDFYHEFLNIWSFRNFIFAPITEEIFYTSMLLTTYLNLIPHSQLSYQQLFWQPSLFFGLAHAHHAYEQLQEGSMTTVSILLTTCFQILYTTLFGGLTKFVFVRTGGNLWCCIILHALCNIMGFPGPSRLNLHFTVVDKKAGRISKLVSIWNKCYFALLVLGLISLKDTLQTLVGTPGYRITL
core dimer inh – HCV core protein dimerization inhibition | TR-FRET GST/Flag-core106 dimerization, 1536-well | inhibition, % at 5 µM | actives 0.33% (n = 300,000);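 active = inhibition above the mean of all tested compounds plus 3 SD, set per screening campaign, cut at about 45% in these data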
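Assay system: tagged HCV core106 pair (GST and Flag); medium: KF-containing HEPES buffer, pH 7.45, DTT, CHAPS, BSA; also added: Eu donor and XL665 acceptor anti-tag antibodies; dosing: 5 µM single dose; timing: compound-protein-antibody incubation 4 h at 22.5 °C; signal: TR-FRET 671 and 617 nm emission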
NadD inh conf – NadD (S. aureus) inhibition, single concentration confirmation | shares compounds with NadD inh | purified S. aureus NadD, colorimetric enzyme assay | inhibition, % at 20 µM | actives 13% (n = 2,000) | AID 624309; in the data active = inhibition mostly above about 42%, no sharp cut-off; inactive = mostly below about 42%
A number is an active result. An excerpt weighted towards active compounds, which were near 1.9% of everything screened.

Results for COc1cccc2cc(C(C)OC(=O)Nc3ccc(C)cc3)oc12 (configuration not stated) ?
NadD inh: inactive; Pemphigus Ab inh: inactive; TbMetRS inhib: inactive; Rce1 inhib: inactive; core dimer inh: inactive

What do the screens show for `CCCNc1nc2ccccc2c(=O)[nH]1`?
NadD inh: inactive; Pemphigus Ab inh: inactive; TbMetRS inhib: inactive; Rce1 inhib: inactive; core dimer inh: inactive

What do the screens show for `Cc1ccc2nc(/C(C#N)=C\c3ccc(Oc4ccc(C(F)(F)F)cc4[N+](=O)[O-])cc3)[nH]c2c1`?
NadD inh: 32.7; Pemphigus Ab inh: inactive; TbMetRS inhib: inactive; Rce1 inhib: inactive; core dimer inh: inactive; NadD inh conf: inactive

How did O=C(NC(C(=O)N/N=C/c1c2ccccc2cc2ccccc12)c1n[nH]c(=O)c2ccccc12)c1ccccc1 (configuration not stated) do in these assays?
NadD inh: 51.3; Pemphigus Ab inh: inactive; TbMetRS inhib: inactive; Rce1 inhib: inactive; core dimer inh: 46.8; NadD inh conf: inactive

What do the screens show for `O=C1C=CC(=O)N1c1ccc(O)cc1`?
NadD inh: inactive; Pemphigus Ab inh: inactive; TbMetRS inhib: inactive; Rce1 inhib: inactive; core dimer inh: inactive

How did C#CCN(C[C@H]1[C@H](OC(=O)Nc2cccs2)[C@H](OC(=O)Nc2cccs2)C[C@H]2C(=O)N(c3ccccc3)C(=O)[C@@H]12)S(=O)(=O)c1ccc(C)cc1 do in these assays?
NadD inh: 35.0; Pemphigus Ab inh: inactive; TbMetRS inhib: inactive; NadD inh conf: 50.5

How did CCOC(=O)c1sc(NC(=O)c2cc(-c3ccccc3C)nc3ccccc23)c(C#N)c1C do in these assays?
NadD inh: 47.7; Pemphigus Ab inh: inactive; TbMetRS inhib: inactive; Rce1 inhib: inactive; core dimer inh: inactive; NadD inh conf: inactive

What do the screens show for `CCN(C[C@H]1N[C@@](C)(C(=O)OC)[C@H]2C(=O)N(Cc3ccccc3)C(=O)[C@@H]12)S(=O)(=O)c1ccccc1`?
NadD inh: inactive; Pemphigus Ab inh: inactive; TbMetRS inhib: inactive

What do the screens show for `CC1(C)CC[C@]2(C(=O)O)CC[C@]3(C)C(=CCC4[C@@]5(C)CC[C@H](O)C(C)(C)C5CC[C@]43C)C2C1` (some centres not stated)?
NadD inh: inactive; Pemphigus Ab inh: inactive; TbMetRS inhib: inactive; Rce1 inhib: inactive; core dimer inh: inactive

What do the screens show for `Cc1ccc(-c2ccc(/C=N/n3cnnc3)o2)cc1`?
NadD inh: inactive; Pemphigus Ab inh: inactive; TbMetRS inhib: inactive; Rce1 inhib: inactive; core dimer inh: inactive

Results for CC(=O)N1CCN(Cc2nc3cc(Cl)ccc3c(=O)[nH]2)CC1 ?
NadD inh: inactive; Pemphigus Ab inh: inactive; TbMetRS inhib: inactive; Rce1 inhib: inactive; core dimer inh: inactive

What do the screens show for `CCOc1ccccc1C1C(C#N)=C(N)Oc2cc(N)ccc21` (configuration not stated)?
NadD inh: inactive; Pemphigus Ab inh: inactive; TbMetRS inhib: inactive; Rce1 inhib: inactive; core dimer inh: inactive

Results for Nc1nc(COc2ccccc2C=O)nc(Nc2ccccc2)n1 ?
NadD inh: 29; TbMetRS inhib: inactive; Rce1 inhib: inactive; core dimer inh: inactive; NadD inh conf: 36

What do the screens show for `Cc1cccc(N2C(=O)CC(N3CCC(c4nc5ccccc5[nH]4)CC3)C2=O)c1` (configuration not stated)?
NadD inh: inactive; TbMetRS inhib: inactive; Rce1 inhib: inactive; core dimer inh: inactive

Results for O=C(Nc1ccc(N2CCCC2)cc1)c1ccc2ccccc2c1 ?
NadD inh: 34; Pemphigus Ab inh: inactive; TbMetRS inhib: inactive; Rce1 inhib: inactive; core dimer inh: inactive; NadD inh conf: inactive

Results for CCOc1ccc(CCN2C(=S)N([C@@H](CC(C)C)CN3CCCC3CN3C(=S)NC[C@@H]3Cc3ccc(O)cc3)C[C@@H]2CC(C)C)cc1 (some centres not stated) ?
NadD inh: 36.4; Pemphigus Ab inh: inactive; TbMetRS inhib: inactive; NadD inh conf: inactive

How did Cc1nn(-c2cc(C)c3ccccc3n2)c2c1C1C(C2)C1(C)C (configuration not stated) do in these assays?
NadD inh: inactive; Pemphigus Ab inh: inactive; TbMetRS inhib: inactive; Rce1 inhib: inactive; core dimer inh: inactive

What do the screens show for `CCOC(=O)C1=C(C)N=c2s/c(=C\c3ccc(OC(C)=O)c(OCC)c3)c(=O)n2C1/C=C/c1ccccc1` (configuration not stated)?
NadD inh: 54; Pemphigus Ab inh: inactive; TbMetRS inhib: inactive; Rce1 inhib: inactive; core dimer inh: inactive; NadD inh conf: inactive

Results for N#Cc1c(SCC(=O)Nc2nc3ccc(Br)cc3s2)sc2c(O)cc(=O)[nH]c12 ?
NadD inh: 40.9; Pemphigus Ab inh: inactive; TbMetRS inhib: inactive; core dimer inh: inactive; NadD inh conf: inactive

Results for O=C(Nc1ncc(Cc2ccccc2Cl)s1)c1ccc(-c2cccc([N+](=O)[O-])c2)o1 ?
NadD inh: 36.0; Pemphigus Ab inh: inactive; TbMetRS inhib: inactive; Rce1 inhib: inactive; core dimer inh: inactive; NadD inh conf: inactive

How did Cc1nnc(-c2ccco2)c2cn(-c3cccc(Br)c3)nc12 do in these assays?
NadD inh: 37.2; Pemphigus Ab inh: inactive; TbMetRS inhib: inactive; Rce1 inhib: inactive; core dimer inh: inactive; NadD inh conf: inactive

How did O=C(CSc1nnc(-c2cccnc2)n1Cc1ccco1)c1ccc(Br)cc1 do in these assays?
NadD inh: inactive; Pemphigus Ab inh: inactive; TbMetRS inhib: inactive; core dimer inh: inactive

How did Cc1sc2ncnc(N3CCC(C(=O)Nc4sc5c(c4C(N)=O)CCC(C)C5)CC3)c2c1C (configuration not stated) do in these assays?
NadD inh: 30.5; Pemphigus Ab inh: inactive; TbMetRS inhib: inactive; NadD inh conf: inactive

Results for CCOc1ccc(C(=O)N/N=C/c2ccc(-c3ccc(S(=O)(=O)Nc4ncccn4)cc3)o2)cc1 ?
NadD inh: 33; Pemphigus Ab inh: inactive; TbMetRS inhib: inactive; Rce1 inhib: inactive; core dimer inh: inactive; NadD inh conf: 53

Results for O=C1C2C(c3ccccc3)CC=CC2[C@H](c2ccc3ccccc3c2)N1Cc1ccccc1 (some centres not stated) ?
NadD inh: inactive; Pemphigus Ab inh: inactive; TbMetRS inhib: inactive; Rce1 inhib: inactive; core dimer inh: inactive

What do the screens show for `CC(=O)c1cccc(-c2ccc3c(=O)[nH]c(Nc4ccccc4)cc3c2)c1`?
NadD inh: 35.0; Pemphigus Ab inh: inactive; TbMetRS inhib: inactive; Rce1 inhib: inactive; core dimer inh: inactive; NadD inh conf: inactive

What do the screens show for `CCOC(=O)C(C(C)=O)c1nc(C)nc2c1nnn2Cc1ccccc1Cl` (configuration not stated)?
NadD inh: inactive; Pemphigus Ab inh: inactive; TbMetRS inhib: inactive; Rce1 inhib: inactive

How did O=C(CCC(=O)c1cccs1)NCC(=O)Nc1ccc(F)c(F)c1F do in these assays?
NadD inh: inactive; Pemphigus Ab inh: inactive; TbMetRS inhib: inactive; Rce1 inhib: inactive; core dimer inh: inactive

Results for C#CCN(C[C@H]1[C@H](OC(=O)NCC2CCCCC2)[C@H](OC(=O)NCC2CCCCC2)C[C@H]2C(=O)N(c3ccccc3)C(=O)[C@@H]12)S(=O)(=O)c1ccc(C)cc1 ?
NadD inh: 36.6; Pemphigus Ab inh: inactive; TbMetRS inhib: inactive; NadD inh conf: inactive

How did C=CCn1c(C)cc(-c2csc(NC(=O)C3CCN(c4ncnc5sc(C)c(C)c45)CC3)n2)c1C do in these assays?
NadD inh: 31.6; Pemphigus Ab inh: inactive; TbMetRS inhib: inactive; NadD inh conf: inactive
